Assay results taken from PubChem BioAssay AID588749 (Vanderbilt Specialized Chemistry Center, 2011).
Blank lines part the entries; values can stand above or below the compound they belong to. Active and inactive are the calls of the source.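 The calls were made as follows: active = a clear dose-dependent calcium response in rat M1 cells, with a fitted half-maximal potency; inactive = the rest.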

Target: Muscarinic acetylcholine receptor M1 (Rattus norvegicus) (UniProt P08482)
Test: rat M1 positive allosteric modulation, dose response, counter-screen for M4 PAM project, CHO cells, calcium fluorescence (AID 588749)
Conditions: Fluo-4 calcium fluorescence
Method in brief: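 Technique: Fluo-4 calcium fluorescence; Material: CHO cells expressing rat M1 muscarinic acetylcholine receptor; Times: compound 144 s before ACh EC20, EC80 86 s later, 37 °C.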

Sequence of Muscarinic acetylcholine receptor M1 (Rattus norvegicus) (P08482 whole entry, looked up): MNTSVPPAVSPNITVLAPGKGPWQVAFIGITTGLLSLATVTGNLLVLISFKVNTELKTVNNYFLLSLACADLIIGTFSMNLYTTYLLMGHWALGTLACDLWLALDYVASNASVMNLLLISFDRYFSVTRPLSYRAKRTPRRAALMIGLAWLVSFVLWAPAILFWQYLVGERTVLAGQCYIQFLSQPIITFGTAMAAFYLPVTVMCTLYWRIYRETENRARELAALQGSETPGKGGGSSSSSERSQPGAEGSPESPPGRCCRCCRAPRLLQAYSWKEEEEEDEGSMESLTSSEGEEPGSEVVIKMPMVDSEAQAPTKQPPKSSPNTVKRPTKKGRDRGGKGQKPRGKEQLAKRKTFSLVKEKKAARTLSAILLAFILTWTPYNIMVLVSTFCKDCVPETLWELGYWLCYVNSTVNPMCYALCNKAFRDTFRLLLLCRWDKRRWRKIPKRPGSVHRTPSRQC

SMILES: Cc1nc2sc(C(=O)NC3CC3)c(N)c2c(C)c1Cl
- EC50: 943 nM

SMILES: Cc1nc2sc(C(=O)NCc3ccc4c(c3)OCO4)c(N)c2c(C)c1Cl
- percent of ACh max response (at 36.8 µM (top of the series)): inactive

SMILES: Cc1nc2sc(C(=O)NCc3ccccc3)c(N)c2c(C)c1Cl
- percent of ACh max response (at 37.4 µM (top of the series)): inactive

SMILES: Cc1nc2sc(C(=O)NCc3cccc(F)c3F)c(N)c2c(C)c1Cl
- percent of ACh max response (at 30 µM (top of the series)): inactive

SMILES: Cc1nc2sc(C(=O)NCc3ccncn3)c(N)c2c(C)c1Cl
- percent of ACh max response (at 30 µM (top of the series)): inactive

SMILES: Cc1nc2sc(C(=O)NCCc3ccncc3)c(N)c2c(C)c1Cl
- percent of ACh max response (at 30 µM (top of the series)): inactive

More lines, now with the values ahead:

- percent of ACh max response (at 45.3 µM (top of the series)): inactive
SMILES: Cc1nc2sc(C(=O)NCc3ccncc3)c(N)c2c(C)c1Cl

- percent of ACh max response (at 45.3 µM (top of the series)): inactive
SMILES: Cc1nc2sc(C(=O)NCc3cccnc3)c(N)c2c(C)c1Cl

- percent of ACh max response (at 30 µM (top of the series)): inactive
SMILES: Cc1nc2sc(C(=O)NCc3nccs3)c(N)c2c(C)c1Cl
